The source made the active and inactive calls. No cut-off for these calls is given here. Where a SMILES comes first, the peptide text is derived from it.
Tests used:
Assay type in all cases: functional
[1] = Chaperone like activity at heat-induced citrate synthase aggregation assessed as aggregation at 200 uM incubated for 5 mins followed by heat stimulation for 3 mins in 43 degC and measured after 60 mins by fluorimetric analysis (reference value: 100%); conditions: time 68.0 min
Method in brief: (§1)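 Thermal aggregation of citrate synthase (150 nM). Peptides were brought to 43 °C in buffer, and CS was added once the temperature had equilibrated. Light scattering at 360 nm was monitored over time. CS with 1% DMSO was set as 100% aggregation, with an Hsp27 (600 nM) chaperone reference run on the same day. Mean ± SEM of at least two or three independent experiments.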

[2] = Chaperone like activity at heat-induced citrate synthase aggregation assessed as aggregation at 60 uM incubated for 5 mins followed by heat stimulation for 3 mins in 43 degC and measured after 60 mins by fluorimetric analysis (reference value: 100%); conditions: time 68.0 min; method in brief: as §1
[3] = Chaperone like activity at kappa-casein amyloid formation at 10 to 200 uM measured upto 21 hrs by fluorescence based assay; conditions: dose 10-200 µM, time hrs <=21
[4] = Chaperone like activity at heat-induced citrate synthase aggregation assessed as aggregation at 0.6 uM incubated for 5 mins followed by heat stimulation for 3 mins in 43 degC and measured after 60 mins by fluorimetric analysis (reference value: 100%); conditions: time 68.0 min; method in brief: as §1
[5] = Chaperone like activity at heat-induced citrate synthase aggregation assessed as aggregation at 150 uM incubated for 5 mins followed by heat stimulation for 3 mins in 43 degC and measured after 60 mins by fluorimetric analysis (reference value: 100%); conditions: time 68.0 min; method in brief: as §1
[6] = Chaperone like activity at heat-induced citrate synthase aggregation assessed as aggregation incubated for 5 mins followed by heat stimulation for 3 mins in 43 degC and measured after 60 mins by fluorimetric analysis relative to control; conditions: time 68.0 min; method in brief: as §1
[7] = Chaperone like activity at heat-induced citrate synthase aggregation assessed as aggregation at 1.2 uM incubated for 5 mins followed by heat stimulation for 3 mins in 43 degC and measured after 60 mins by fluorimetric analysis (reference value: 100%); conditions: time 68.0 min; method in brief: as §1
[8] = Chaperone like activity at heat-induced citrate synthase aggregation assessed as aggregation at 30 uM incubated for 5 mins followed by heat stimulation for 3 mins in 43 degC and measured after 60 mins by fluorimetric analysis (reference value: 100%); conditions: time 68.0 min; method in brief: as §1
[9] = Chaperone like activity at Gdn-Cl/DTT-induced citrate synthase aggregation assessed as aggregation at 200 uM incubated for 5 mins followed by heat stimulation for 3 mins in 43 degC and measured after 60 mins by fluorimetric analysis (reference value: 100%); conditions: time 68.0 min
Method in brief: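 Citrate synthase (150 nM) unfolded with guanidine chloride and DTT at room temperature, then a small aliquot diluted into refolding buffer with peptide (200 μM) or Hsp27 (600 nM). Aggregation followed by light scattering for 1 h. The 1% DMSO control at 1 h was taken as 100% aggregation. Mean ± SEM of at least two independent experiments.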

[10] = Chaperone like activity at heat-induced citrate synthase aggregation assessed as aggregation at 100 uM incubated for 5 mins followed by heat stimulation for 3 mins in 43 degC and measured after 60 mins by fluorimetric analysis (reference value: 100%); conditions: time 68.0 min; method in brief: as §1
[11] = Chaperone like activity at kappa-casein amyloid formation at 200 uM measured upto 21 hrs by fluorescence based assay; conditions: time hrs <=21

Compound	Activity [1] [%]	other results
N[C@H](CO)C(=O)N[C@H](Cc1c[nH]c2ccccc12)C(=O)N[C@H](CC(=O)O)C(=O)N1CCC[C@@H]1C(=O)N[C@H](Cc1ccccc1)C(=O)O	90	–
H-DWDPF-OH	110	–
H-SWDAF-OH	80	–
N[C@@H](CO)C(=O)N[C@@H](Cc1c[nH]c2ccccc12)C(=O)N[C@@H](CC(=O)O)C(=O)N1CCC[C@H]1C(=O)N[C@@H](Cc1ccccc1)C(=O)O	46	Activity [2]: 63%; Activity [3]: inactive; Activity [4]: 92%; Activity [5]: 15%; Activity [6]: Dose-dependent effect; Activity [7]: 75%; Activity [8]: 73%; Activity [9]: 63%; Activity [10]: 23%
H-SWDPFRDW-OH	13	Activity [6]: Dose-dependent effect; Activity [9]: 0%
H-SADPF-OH	86	–
H-AWDPF-OH	96	–
H-SWDPFR-OH	96	–
H-GPSWDPFRDW-OH	46	Activity [6]: Dose-dependent effect; Activity [11]: inactive
H-SWDPFRD-OH	57	Activity [9]: 52%
H-SWAPF-OH	81	–
N[C@@H](Cc1c[nH]c2ccccc12)C(=O)N[C@@H](CC(=O)O)C(=O)N1CCC[C@H]1C(=O)N[C@@H](Cc1ccccc1)C(=O)O (H-WDPF-OH)	115	–
H-WDPFR-OH	98	–
H-SWDPA-OH	78	–
